High-throughput results (PubChem BioAssay)
MT1-MMP act inh – blockers of MT1-MMP proenzyme processing, primary screen, HT1080 RFP-PRO-GFP cells, GFP/RFP fluorescence; 360,000 tested, 0.061% active; GFP/RFP ratio change, % at 20 µM; Matrix metalloproteinase-14 (Homo sapiens), P50281; GFP/RFP ratio fluorescence, overnight; percent of plate control window, DMSO zero;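 active means GFP/RFP ratio change of at least 30% with cell ATP level not reduced by more than half and red fluorescence within 50% of control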
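Assay system: HT1080 RFP-PRO-GFP cells. Benchmarks: DMSO vehicle wells and RFP-L50D-GFP reporter cell wells. Times: overnight cell settling, then overnight compound exposure, 37 °C, 5% CO2. Compound: 20 µM single dose, 1% DMSO. Read-out basis: GFP/RFP fluorescence ratio.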
MPTP inh – mitochondrial permeability transition pore inhibitors, primary screen, biochemical, isolated mouse mitochondria, absorbance | inhibition, % at 10 µM | 360,000 tested, 1.4% active | AID 602449, 2012 | Ca2+ swelling absorbance, 30 min;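 active means inhibition of 50% or more, scaled per plate between neutral and stimulator controls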
ADAM17 inh – ADAM17 inhibitors, primary screen, biochemical, QFRET | recombinant ADAM17, EDANS/DABCYL FRET peptide cleavage | 370,000 tested, 0.83% active | Disintegrin and metalloproteinase domain-containing protein 17 (Homo sapiens), P78536 | inhibition, % at 6.95 µM;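 active means inhibition above the mean of compounds lying between control limits plus 3 SD, set per campaign, cut at about 8.5% in these data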
GRIN3A LBD mod – binders of NR3A ligand-binding domain, primary screen, biophysical, differential scanning fluorimetry, uHTS. Glutamate receptor ionotropic, NMDA 3A (GRIN3A) ligand-binding domain. NR3A LBD differential scanning fluorimetry, Tm shift; 0% = protein alone, 100% = glycine-bound protein. Tm shift relative to glycine control, % at 25 µM. 340,000 tested, 2.5% active. AID 1259313, 2017;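 active means melting temperature shift of at least 10% of the positive control shift, at one fixed dose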
ADAM10 inh – human ADAM10 inhibitors, primary screen, biochemical, QFRET, HTS. Disintegrin and metalloproteinase domain-containing protein 10 (Homo sapiens), O14672. recombinant ADAM10, EDANS/DABCYL FRET peptide cleavage, 3 h. inhibition, % at 7 µM. 370,000 tested, 0.62% active. AID 720582, 2013;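 active means inhibition above a per-campaign cutoff equal to the mean of compounds falling between control-based bounds plus 3 SD, cut at about 20% in these data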
Target sequence (O14672 214-748 limits assumed): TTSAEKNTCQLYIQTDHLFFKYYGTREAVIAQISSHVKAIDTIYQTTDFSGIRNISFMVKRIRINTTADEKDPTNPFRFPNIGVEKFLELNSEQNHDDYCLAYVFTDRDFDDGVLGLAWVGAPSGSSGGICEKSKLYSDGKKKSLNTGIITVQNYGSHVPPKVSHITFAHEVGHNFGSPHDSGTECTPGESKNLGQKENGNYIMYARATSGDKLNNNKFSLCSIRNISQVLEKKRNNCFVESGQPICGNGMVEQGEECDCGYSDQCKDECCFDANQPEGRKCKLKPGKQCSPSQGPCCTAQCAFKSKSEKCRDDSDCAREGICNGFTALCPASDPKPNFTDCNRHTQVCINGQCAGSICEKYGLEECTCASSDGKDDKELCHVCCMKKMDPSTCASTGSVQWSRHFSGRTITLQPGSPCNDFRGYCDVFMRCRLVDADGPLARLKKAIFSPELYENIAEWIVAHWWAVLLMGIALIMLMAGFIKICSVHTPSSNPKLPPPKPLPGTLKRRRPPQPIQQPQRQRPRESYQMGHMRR
SKN-1 inh – suppressors of acrylamide-induced Pgst-4::GFP reporter in worms, primary screen, SKN-1 inhibitor project, whole organism, uHTS, GFP/RFP fluorescence ratio, strain VP596; inhibition, % at 21.8 µM; C. elegans VP596 Pgst-4::GFP/RFP ratio, 24 h; AID 624304, 2012; 360,000 tested, 0.49% active;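 active means interference check ratio from 0.5 to 1.5 plus GFP to RFP signal ratio inhibition reaching or exceeding a fixed threshold, cut at about 30% in these data, passing the limit was not always enough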
MPTP counter – fluorescence retest of MPTP screen hits in isolated mitochondria, single concentration; shares compounds with MPTP inh; membrane potential, Rhodamine 123 fluorescence; inhibition, % at 10 µM; 5,000 tested, 78% active; in the data active means inhibition above about 22%
MPTP abs DR – mitochondrial permeability transition pore inhibitors, dose response, biochemical, absorbance, uHTS hits | shares compounds with MPTP inh | isolated mitochondria swelling | IC50, µM | 780 tested, 58% active | AID 651561, 2012; in the data active means IC50 below about 20 µM
MPTP cs DR – fluorescent counter-screen in isolated mitochondria, dose response, counter-screen for MPTP inhibitor project, biochemical, fluorescence, uHTS hits. shares compounds with MPTP inh. isolated mitochondria counterscreen, fluorescence read-out. IC50, µM. 780 tested, 49% active; in the data active means IC50 below about 80 µM
A number is an active result; n = inactive; x = no result shown. An excerpt weighted towards active compounds, which were near 4.7% of everything screened.

SMILES	MT1-MMP act inh	MPTP inh	ADAM17 inh	GRIN3A LBD mod	ADAM10 inh	SKN-1 inh	MPTP counter	others
CC1=CC(=O)C(C(C)C)=C/C1=N\OS(=O)(=O)c1ccc(F)cc1	x	x	n	x	n	x	x
N#Cc1ccc(C(=O)NC2CCCc3ccccc32)cc1 (configuration not stated)	n	n	n	n	n	n	x
N#C/C(N=Nc1ccccc1O)=N\Nc1ccccc1O	n	126	n	n	n	n	44
O=C(Cn1cc(C(=O)c2ccco2)c2ccccc21)Nc1ccccc1F	n	n	n	n	n	n	x
O=C(CSc1nc2ccccc2s1)NCCOc1ccc(Cl)cc1	n	n	n	n	n	n	x
Cc1ccc(-c2nc3ccccc3s2)cc1S(=O)(=O)N1CCCC1	n	n	x	n	x	n	x
O=C(Nc1cccs1)Nc1ccc(Br)cc1F	n	82	n	21	n	n	80
Cc1nc(-c2ccccc2)c(Cc2ccccc2O)c(=O)[nH]1	n	n	n	n	n	n	x
CN(C(=O)COC(=O)c1ccc(C#N)cc1)c1ccccc1	n	n	n	n	n	n	x
COc1ccc(-c2cc3c(=O)n(CC(=O)NCCCN4CCC(Cc5ccccc5)CC4)ncn3n2)cc1	n	85	n	n	n	n	n
O=C(/C(N=Nc1cccc(C(F)(F)F)c1)=C(/O)c1cccs1)C(F)(F)F	n	86	n	17	n	n	82
Cc1ccc(-c2cc(-c3n[nH]c(=S)o3)c3ccccc3n2)cc1	n	94	n	n	n	n	64
O=C(Nc1ccc(F)cc1)Nc1ccc(S(=O)(=O)N2CCCC2)cc1	n	83	n	28	n	n	100
O=C(Nc1ccc([N+](=O)[O-])cc1)c1cc(Cl)sc1Cl	n	89	n	n	n	n	85
COc1ccc(Cl)cc1NC(=O)CN(C)C(=O)CN1C(=O)NC(C)(C)C1=O	n	n	n	n	n	n	x
CCOC(=O)C1(Cc2ccccc2)CCN(Cc2cnn(-c3ccccc3)c2)CC1	n	62	n	n	n	n	n	MPTP abs DR=15;MPTP cs DR=33
O=C(N=c1ccn(-c2nc3ccccc3nc2NS(=O)(=O)c2ccccc2)cc1)c1ccccc1Cl	n	n	n	n	n	n	x
CCN1CCN(c2ncnc3c2cnn3-c2ccc(C)cc2C)CC1	n	n	n	n	n	n	x
NS(=O)(=O)c1ccc(CCNCc2cc(Br)ccc2OCc2ccccc2)cc1	n	65.9	n	n	n	n	52.2
CCOc1ccc(OCC(=O)OCC(=O)Nc2ccccc2C#N)cc1	n	n	n	n	n	n	x
Nc1ccc2nc(SCC(=O)Nc3ccc(N4CCOCC4)c(Cl)c3)sc2c1	n	58.2	n	18.3	n	n	n	MPTP abs DR=18;MPTP cs DR=27.6
